Only a sample is shown.
Apaf1 activ – activates human Apaf-1 apoptosome; activity change, negative = activation, % at 20 µM; 330,000 compounds, 0.31% hits; AID 489031; O14727; Apaf-1 apoptosome caspase-3 activation, DEVD-Rh110 fluorescence; hits give low values;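 active = activity change at or below -40% at 20 µM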
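Assay system – biochemical Apaf-1 apoptosome reconstitution · Medium – 20 mM HEPES buffer, pH 7.5, containing CHAPS and BSA · Incubation – 30 min preincubation, 50 min reaction, room temperature · Measured by – Caspase-3-released Rh110 fluorescence, 540 nm emission, 480 nm excitation · Read-out – Caspase-3 cleavage activity downstream of Apaf-1 activation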
Rh110 act interf – Rh110 signal interference in Apaf-1 activator counter-screen; shares compounds with Apaf1 activ; Rh110 fluorescence interference, quenched caspase reaction, Ex480/Em540; fluorescence interference (activity change), % at 20 µM, hits read low; 980 tested, under 10 active; AID 504616;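 active = mean activity change at or below -40% when tested at 20 µM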
Apaf-1 act conf – Apaf-1 (human) activation, single-dose confirmed; shares compounds with Apaf1 activ; activity change, negative = activation, % at 20 µM; 980 compounds, 5% hits; reconstituted apoptosome caspase-3 activity, DEVD-Rh110 fluorescence; hits give low values;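 active = mean activity change at or below -40%, meaning activation of 40% or more, at 20 µM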
Of the large screens only hits and unclear results are named; the others gave an inactive call (follow-up assays come after a bar, where shown).

COc1ccccc1/C=C1/C(=O)N(c2ccccc2)N=C1C	none
O=[N+]([O-])c1cccc(OCc2cn3cccnc3n2)c1	Apaf1 activ -66 | Rh110 act interf inactive | Apaf-1 act conf inactive
Cc1ccc(-c2nn3c(C)nnc3c3ccccc23)cc1S(=O)(=O)NC(C)c1ccccc1 (stereo not drawn)	none
CCN1/C(=C/c2ccc3cc(C)ccc3[n+]2CC)Sc2cc(C)c(C)cc21	none
Cc1ccc(-n2nc3ccc(N)cc3n2)cc1C	none
CCNC(=O)Oc1ccc[nH]c1=O	none
OC(CNc1ccccc1)COc1ccc(OCC(O)CNc2ccccc2)cc1 (stereo not drawn)	Apaf1 activ -141 | Rh110 act interf inactive | Apaf-1 act conf inactive
COc1ccc(S(=O)(=O)N2CCN(c3ccc4nnc(-c5ccc(F)cc5)n4n3)CC2)cc1	none
CCN1CCN(C2=C(NS(=O)(=O)c3ccc(Br)cc3)C(=O)c3ccccc3C2=O)CC1	none
CCc1ccc2[nH]c(C(=O)Nc3ccc(Br)c(C)n3)cc2c1	Apaf1 activ -484 | Rh110 act interf inactive | Apaf-1 act conf inactive
C#CCOCCOCCOCCNc1nc(N2CCN(C(=O)CCCCCCCCCCNC(=O)[C@H]([C@@H](C)CC)n3cc(CCCCCN)nn3)CC2)nc(N2CCN(C(=O)CCCCCCCCCCNC(=O)[C@@H]([C@H](C)O)n3cc(C)nn3)CC2)n1	none
Cc1noc(C)c1S(=O)(=O)N1CCCC(C(=O)NCC2CCCO2)C1 (stereo not drawn)	Apaf1 activ -89 | Rh110 act interf inactive | Apaf-1 act conf inactive
Cn1nccc1C(=O)N1CCN(C23CC4CC(CC(C4)C2)C3)CC1	Apaf1 activ -56 | Rh110 act interf inactive | Apaf-1 act conf inactive
COc1cc2c(C#N)c(N3CCCCC3)nc(N)c2c(N)n1	none
NC1=NC[C@H](Cc2ccccc2)N1CCc1cc(C(F)(F)F)cc(C(F)(F)F)c1	none
C/C(=N\NC(=O)Cc1cc(=O)[nH][nH]1)c1cccc([N+](=O)[O-])c1	none
C/C(=N/NC(=O)Cc1cc(=O)[nH][nH]1)c1ccc([N+](=O)[O-])cc1	none
CCCOc1cc(NCc2ccccc2)c2ncn(C(C)C)c2c1	none
O=C(CSc1ccc2nnc(-c3ccccc3)n2n1)N1CCCCC1	Apaf1 activ -113 | Rh110 act interf inactive | Apaf-1 act conf inactive
COc1ccc(C(CCN2CCCC(C)C2)c2c(OC)cc(OC)c3c(-c4ccccc4)cc(=O)oc23)cc1 (stereo not drawn)	none
Cc1noc(C)c1NC(=O)N(C)C[C@H]1Oc2ccc(NC(=O)CCN3CCOCC3)cc2C(=O)N([C@H](C)CO)C[C@@H]1C	Apaf1 activ -46 | Rh110 act interf inactive | Apaf-1 act conf inactive
COc1ccc(C(=O)NCC(=O)OCc2ccc([N+](=O)[O-])cc2)cc1	Apaf1 activ -70 | Rh110 act interf inactive | Apaf-1 act conf inactive
CC(=O)Nc1cccc(NC(=S)Nc2cccc3ccccc23)c1	none
CC(=O)Nc1ccc(N2CC(C)(C)C2=O)cc1	Apaf1 activ -58 | Rh110 act interf inactive | Apaf-1 act conf inactive
CC(=O)c1ccc(Nc2nc(-c3cccnc3)cs2)cc1	Apaf1 activ -208 | Rh110 act interf inactive | Apaf-1 act conf inactive
CC1CCN(C2=C(NS(=O)(=O)c3ccc(Br)cc3)C(=O)c3ccccc3C2=O)CC1	none
CC1(OC(=O)c2cccs2)C(=O)C=C2C=C3CCCN3C=C2C1=O (stereo not drawn)	none
COC(=O)C(CCCCNC(=O)c1ccc([N+](=O)[O-])cc1)NC(=O)c1ccc([N+](=O)[O-])cc1 (stereo not drawn)	Apaf1 activ -48 | Rh110 act interf inactive | Apaf-1 act conf inactive
C#CCOCCOCCOCCNc1nc(N2CCN(C(=O)CCCCCCCCCCNC(=O)[C@H]([C@@H](C)CC)n3cc(CCCCN=C(N)N)nn3)CC2)nc(N2CCN(C(=O)CCCCCCCCCCNC(=O)[C@H]([C@@H](C)CC)n3cc(CCCCN=C(N)N)nn3)CC2)n1	none
Cc1ccc(C(=O)NCC(=O)N2CCCCCCC2)cc1	none
Cn1c(=O)c2c(SCC(=O)NC3CCCC3)nc(CC(C)(C)C)nc2n(C)c1=O	Apaf1 activ -508 | Rh110 act interf inactive | Apaf-1 act conf inactive
CC(C)c1ccc(NC(=S)Nc2cccc3ccccc23)cc1	none
CC(=O)c1ccc(OCC(=O)NCC(c2ccco2)N2CCCCC2)cc1 (stereo not drawn)	Apaf1 activ -44 | Rh110 act interf inactive | Apaf-1 act conf inactive
NC(=O)OCC(COC(N)=O)c1ccccc1	none
